Assay outcomes: PubChem BioAssay, several laboratories
The list is not random: actives were taken first. Their share in the collection is about 4.1%.
KCNK9 block = blocks the human KCNK9 two-pore domain potassium channel. B-score at 10 µM. HEK293 KCNK9, FluxOR thallium flux fluorescence; hits give low values. hit rate 1.2% among 310,000. Q9NPC2;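 active = ratio B-score over 3 SD below the library mean, with starting fluorescence within 5 SD of its mean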;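 note: negative B-score means less thallium flux so channel inhibition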
Target sequence (Q9NPC2 whole entry, looked up, the tested form may be a part): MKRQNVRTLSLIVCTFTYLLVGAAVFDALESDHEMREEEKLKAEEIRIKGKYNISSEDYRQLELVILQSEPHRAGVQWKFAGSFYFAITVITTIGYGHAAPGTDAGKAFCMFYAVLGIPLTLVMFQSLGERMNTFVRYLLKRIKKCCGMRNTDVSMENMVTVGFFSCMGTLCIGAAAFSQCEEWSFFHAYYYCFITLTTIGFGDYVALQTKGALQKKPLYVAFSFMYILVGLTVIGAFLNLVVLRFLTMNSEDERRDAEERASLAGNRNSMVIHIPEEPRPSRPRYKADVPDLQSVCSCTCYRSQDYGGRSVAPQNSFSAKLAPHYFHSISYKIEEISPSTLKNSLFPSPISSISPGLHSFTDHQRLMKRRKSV
hERG rescue = shields human hERG channel from block by proarrhythmic agents; Q12809; AID 1511; CHO-hERG, FluxOR thallium flux, dofetilide IC70 present; hit rate 0.51% among 310,000; activation (rescue from dofetilide block), less the hit threshold, % at 10 µM;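 active = activation above the mean of controls blocked by dofetilide plus 5 SD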;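 note: thallium influx through hERG after potassium depolarization seen as dye fluorescence rise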
KCC2 mod = modulators of human KCC2 chloride dependent transport. Q9H2X9. KCC2 cells, thallium flux FluoZin-2 fluorescence. B-score of Tl+ flux slope (higher = more flux/activation; lower = inhibition) at 10 µM. hit rate 2.2% among 190,000. AID 1456;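 active = thallium flux slope and its plate-corrected score both differing from the plate sample mean at a set confidence after two filtering rounds, in either direction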;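 note: slope of fluorescence scaled to starting intensity during 10 to 20 s after thallium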
KCNK3 inh = human KCNK3 channel inhibition, primary screen | O14649 | B-score at 10 µM | hit rate 0.84% among 340,000 | AID 602410 | CHO-KCNK3 thallium flux, FluxOR fluorescence; hits give low values;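 active = B-score under library mean minus 4 SD, starting fluorescence ratio at most library mean plus 5 SD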;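 note: more negative B-score means stronger inhibition of thallium flux through KCNK3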
Target sequence (O14649 whole entry, looked up): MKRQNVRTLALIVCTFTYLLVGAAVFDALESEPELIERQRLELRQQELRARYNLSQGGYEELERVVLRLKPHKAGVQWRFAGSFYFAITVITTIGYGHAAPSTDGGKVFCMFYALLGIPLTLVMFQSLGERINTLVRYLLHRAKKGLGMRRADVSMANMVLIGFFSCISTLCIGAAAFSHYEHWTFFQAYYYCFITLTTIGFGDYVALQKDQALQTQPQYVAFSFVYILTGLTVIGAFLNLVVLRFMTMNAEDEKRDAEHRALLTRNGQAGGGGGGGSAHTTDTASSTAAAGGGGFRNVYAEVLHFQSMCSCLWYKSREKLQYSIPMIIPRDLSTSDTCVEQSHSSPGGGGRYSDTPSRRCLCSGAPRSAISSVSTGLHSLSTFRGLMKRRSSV
KCNQ1 pot = potentiates or activates the human KCNQ1 potassium channel; P51787; CHO-K1 KCNQ1, thallium flux FluxOR fluorescence; hits give high values; B-score at 10 µM; hit rate 0.35% among 310,000; AID 2648;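 active = fluorescence ratio B-score, a plate-corrected score, at least three library SD, with initial intensity B-score within 5 SD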
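Doses: Single concentration per compound, DMSO matched to controls | Test system: KCNQ1-transfected CHO-K1 cells | Timing: 90 min dye loading and 20 min compound exposure, both at room temperature | Measured by: Kinetic FluxOR thallium fluorescence, 10-s 1-Hz baseline, 110-s post-stimulus read | Medium: Assay buffer with matched DMSO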
KCNQ1 block = human KCNQ1 channel inhibition | CHO-K1 KCNQ1, FluxOR thallium flux fluorescence; hits give high values | AID 2642 | hit rate 1.3% among 310,000 | P51787 | B-score at 10 µM;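 active = compounds whose thallium flux B-score, printed positive for inhibition, exceeds three library SD while starting fluorescence stays within three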;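 note: channel opened by potassium depolarization with thallium stimulus after 20 min compound exposure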
KCC2 sec1 = confirmation of human KCC2 transport modulators. normalised thallium flux (F/F0 slope) at 10 µM. HEK293-KCC2, thallium flux, FluoZin2 fluorescence; hits give high values. shares compounds with KCC2 mod. hit rate 15% among 3,700. AID 1713;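 active = thallium flux slope above the same plate's solvent-only control mean plus 3 SD; inconclusive = the two replicate wells disagree; inactive = no significant difference from solvent-only control wells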
KCC2 bumet counter = thallium flux despite bumetanide block in KCC2 cells, secondary assay 3 | AID 1714 | normalized thallium flux at 10 µM | shares compounds with KCC2 mod | HEK293-KCC2 + bumetanide/ouabain, thallium flux FluoZin2; hits give high values | hit rate 49% among 3,700;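 active = thallium entry rate above the same plate's blocked-transporter control wells by more than 3 SD; inconclusive = the two repeat wells disagree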;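 note: raw slope of fluorescence over initial fluorescence between 10 and 20 s after thallium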
KCC2 sec2 = confirmation of human KCC2 transport modulators. shares compounds with KCC2 mod. HEK293-KCC2, thallium flux FluoZin2 fluorescence; actives lie on both sides; F/F0 rise rate, 10–20 s post-thallium. normalized thallium flux at 10 µM. hit rate 23% among 3,700. AID 1715;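 active = thallium flux slope more than 3 SD above or below the plate's solvent-only control mean, mostly below; inconclusive = the two repeat wells disagreed; inactive = no significant shift from solvent-only controls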
HEK counter1 = acts in parental HEK cells, KCC2 counter-screen; AID 1716; thallium flux rate (normalised fluorescence) at 10 µM; shares compounds with KCC2 mod; HEK293 parental cells, thallium flux FluoZin2, ouabain; baseline-ratio fluorescence slope, 10–20 s after thallium; hit rate 46% among 3,700;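 active = thallium flux rate significantly above the same plate's solvent-only control wells, beyond their mean plus 3 SD; inconclusive = the two replicate wells gave conflicting results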
KCC2 retest ouab = KCC2 (human) modulation, ouabain retest. hit rate 48% among 3,700. HEK293-KCC2, thallium flux FluoZin2 fluorescence; bidirectional: low = inhibitor, high = activator. raw Tl+ flux slope (below DMSO = inhibition, above = activation) at 10 µM. shares compounds with KCC2 mod;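 active = thallium flux slope beyond 3 SD from same-plate DMSO control mean in most replicates, usually higher, sometimes lower; inconclusive = repeat tests gave conflicting results; inactive = no significant difference from controls in most replicates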;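 note: slope of initial-normalized fluorescence between seconds 10 and 20 after thallium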
HEK counter2 = acts in parental HEK cells, second KCC2 counter-screen; shares compounds with KCC2 mod; AID 1718; thallium flux slope at 10 µM; hit rate 33% among 3,700; HEK293 parental, thallium flux FluoZin-2 fluorescence slope;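 active = thallium flux slope above the same plate's solvent-control mean plus 3 SD in both duplicate wells; inconclusive = duplicate wells that disagreed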;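 note: run without ouabain in cells lacking the KCC2 cotransporter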
Hits are given with their value; – = inactive; ? = inconclusive; · = not tested or not shown.

SMILES	KCNK9 block	hERG rescue	KCC2 mod	KCNK3 inh	KCNQ1 pot	KCNQ1 block	KCC2 sec1	KCC2 bumet counter	KCC2 sec2	HEK counter1	KCC2 retest ouab	HEK counter2
CC(C)C[C@@H](CNCC(=O)[C@H](CC(=O)O)NC(=O)c1[nH]cnc1C(=O)N[C@H](CN)CC(C)C)NC(=O)c1nc[nH]c1C(=O)N[C@@H](C)C(=O)O	·	·	·	–	·	·	·	·	·	·	·	·
NC(=O)C(c1ccc(Sc2ccccc2)nn1)c1ccc(Cl)cc1Cl (stereo not drawn)	–	–	4	–	–	–	–	–	–	–	–	–
O=[N+]([O-])c1ccc(-c2nc3ccc([N+](=O)[O-])cc3[nH]2)cc1	–	–	·	–	–	–	·	·	·	·	·	·
Cc1ccc2nc(-c3cccc(NC(=O)c4ccco4)c3)[nH]c2c1	–	–	–	–	–	–	·	·	·	·	·	·
S=C(Nc1ccccc1)Nc1nc2ccccc2n1CCOc1ccc(Br)cc1	–	–	3.4	–	–	–	–	0.032	–	0.01	–	?
Cc1ccc(S(=O)(=O)NCc2cccnc2)cc1C	–	–	·	–	–	–	·	·	·	·	·	·
O=C(Nc1nnc(C2=COCCO2)o1)c1ccc(Cc2ccccc2)cc1	–	–	7.3	–	–	–	–	0.0195	–	0.0157	?	0.0188
CC(C)CNC(=O)c1ccccc1NC(=O)c1ccccc1N(C)S(C)(=O)=O	–	–	-3.8	–	–	–	–	–	?	?	–	–
CN1CCN(c2ccc(S(=O)(=O)N3CCCCC3)cc2NC(=O)COc2cccc(Cl)c2)CC1	–	–	·	–	–	–	·	·	·	·	·	·
Cc1csc(N(C)C(=O)CSc2nnc(COc3cccc4ccccc34)o2)n1	–	–	·	–	–	–	–	–	–	–	0.0152	–
Cc1cc(N/N=C/c2ccccc2)nc(NCc2ccccc2)n1	–	–	–	–	–	–	·	·	·	·	·	·
Cc1ccc(NC(=O)C(C)Sc2nc(=O)cc(N)n2-c2ccccc2)cc1 (stereo not drawn)	–	–	·	–	–	–	–	–	–	–	–	–
CCOC(=O)N1CCN(C(=S)NC(=O)c2ccc(F)cc2)CC1	–	–	4.2	·	–	–	–	0.011	–	0.013	–	0.016
CCOc1ccccc1CNC(=O)C1CCN(c2nc3ccccc3o2)CC1	–	–	·	–	–	–	–	?	?	–	–	–
N#Cc1c(/N=C/c2cc3ccccc3s2)sc2c1CCC2	–	–	–	–	–	–	·	·	·	·	·	·
O=C(CCS(=O)(=O)Cc1ccccc1)Nc1nc2c(s1)CCCC2	–	–	·	–	–	–	–	–	0.022	–	?	–
CCc1cc(-c2n[nH]c(=S)n2-c2cccc(C)c2)cs1	–	–	42.7	–	–	–	0.0118	0.114	–	0.0198	0.0471	–
CCN(CC(=O)Nc1cc(S(=O)(=O)N2CCOCC2)ccc1Cl)Cc1ccccc1	·	·	·	–	·	·	·	·	·	·	·	·
O=C(c1cc2c(s1)-c1ccccc1S(=O)(=O)C2)N1CCN(Cc2ccccc2)CC1	–	–	–	–	–	–	–	–	–	–	?	–
C=CCNC(=S)NC(=O)c1ccc(C)c(Br)c1	–	–	40	–	–	–	0.018	0.092	–	?	0.064	0.022
COc1ccc(-n2c(C)cc(C(=O)CSc3nnc(-c4ccoc4C)n3C)c2C)cc1	–	–	·	–	–	–	–	–	–	?	–	–
O=C(C1CCCN(S(=O)(=O)c2cccs2)C1)N1CCc2ccccc2C1 (stereo not drawn)	–	–	-3.04	–	–	–	–	–	–	–	0.0156	–
CCOC(=O)CNC(=O)CSc1nc2sc(C)c(C)c2c(=O)n1C	–	–	·	–	–	–	–	0.019	–	0.017	0.027	0.021
N#Cc1nc(Cc2cccc3ccccc23)oc1N1CCOCC1	–	–	-6	–	–	–	–	–	0.022	–	0.012	–
CCC1CCCCN1C(=O)c1c[nH]c2ccc(S(=O)(=O)N(C)c3ccc(Cl)cc3)cc2c1=O (stereo not drawn)	–	–	·	–	–	–	–	?	?	–	–	–
SMILES	KCNK9 block	hERG rescue	KCC2 mod	KCNK3 inh	KCNQ1 pot	KCNQ1 block	KCC2 sec1	KCC2 bumet counter	KCC2 sec2	HEK counter1	KCC2 retest ouab	HEK counter2
O/N=C\c1cccn1-c1ccc(Br)cc1	–	–	·	–	–	–	–	–	–	–	–	–
Cc1cccc(NC(=O)Cn2c(O)c(N=NC(N)=S)c3ccccc32)c1	–	–	–	–	–	–	·	·	·	·	·	·
Cc1ccc(S(=O)(=O)N2CCC(C(=O)OCCOc3cccc(C)c3)CC2)cc1	·	·	·	–	·	·	·	·	·	·	·	·
CC(C)Cc1[nH]c(=O)c(C#N)c2c1CCCC2	–	–	–	–	–	–	–	–	–	?	–	–
CCN1C(=O)C(=O)N(CC(=O)Nc2cccc(C(F)(F)F)c2)C1=O	·	·	·	–	·	·	·	·	·	·	·	·
O=C1NC(=S)N(c2cccc(Cl)c2)C12CCCCC2	–	–	4.6	–	–	–	–	0.011	–	0.013	–	0.012
Cc1cc(/C=N/NC(=O)COc2cccc3cccnc23)c(C)n1-c1ccc(O)cc1	–	–	–	–	–	–	·	·	·	·	·	·
COc1ccc(/C=C/C(=O)NC(=S)N2CCN(c3ccccn3)CC2)cc1	–	–	5.9	–	–	–	–	0.024	–	0.013	?	0.015
NNC(=O)c1sccc1OCc1cccc(C(F)(F)F)c1	–	–	·	–	–	–	·	·	·	·	·	·
CCCc1cc(=O)[nH]c(SCC(=O)N2CCOCC2)n1	–	–	·	–	–	–	·	·	·	·	·	·
C/C(=N\NC(=S)NCc1ccccc1)c1cccs1	–	–	16	–	–	–	–	0.041	0.049	0.04	0.042	0.04
COc1ccc(OC)c(S(=O)(=O)N/N=C\c2cn(CC(N)=O)c3ccccc23)c1	–	–	·	–	–	–	·	·	·	·	·	·
CSc1ccc(/C=C/C(=O)OCC(=O)N2CCN(S(=O)(=O)c3ccc(C)cc3C)CC2)cc1	·	·	·	–	·	·	·	·	·	·	·	·
Cc1nc2c(-c3ccc(Cl)cc3)c(C)[nH]n2c(=O)c1Cc1ccccc1	–	–	4.91	–	–	–	–	0.0129	?	0.0121	?	0.0118
COc1ccc(C(=O)N/C(=C\c2cn(S(=O)(=O)N(C)C)c3ccccc23)C(=O)NCCN2CCOCC2)cc1	–	–	·	–	–	–	·	·	·	·	·	·
C/C(=N\NC(=O)c1cccnc1)c1cc2ccccc2o1	–	–	8.51	–	–	–	–	0.027	–	0.0122	?	?
